Shown are actives, neighbours in structure and some others; about 1.9% of the full set was active somewhere.
proCasp3 act: activates human procaspase-3; P42574; recombinant procaspase-3 D3A, Ac-DEVD-pNA absorbance 405 nm; activation, % at 8.5 µM; 330,000 compounds, 0.11% hits; AID 463141;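 active means activation above the mean of all tested compounds plus 3 SD, cut at about 21% in these data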
Target sequence (P42574 whole entry D9A/D28A/D175A): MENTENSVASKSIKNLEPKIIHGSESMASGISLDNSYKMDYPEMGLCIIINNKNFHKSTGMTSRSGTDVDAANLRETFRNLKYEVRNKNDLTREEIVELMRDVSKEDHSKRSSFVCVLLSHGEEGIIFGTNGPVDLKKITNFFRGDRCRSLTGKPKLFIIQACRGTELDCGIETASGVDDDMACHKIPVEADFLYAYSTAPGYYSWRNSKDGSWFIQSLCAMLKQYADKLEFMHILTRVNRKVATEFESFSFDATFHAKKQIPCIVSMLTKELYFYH
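Assay system: Autoprocessing-dead procaspase-3 D3A mutant enzyme; also added: Ac-DEVD-pNA; doses: one concentration, 8.5 µM nominal, 0.8% DMSO; times: 1 h compound preincubation, 2 h substrate hydrolysis at 25 °C; technique: 405 nm absorbance of p-nitroaniline, reads at 0 and 120 min; measure: % activation between DMSO and enzyme-spiked controls; repeats: single replicate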
procasp7 counter: activates human procaspase-7, counter-screen for procaspase-3 activators; recombinant procaspase-7, Ac-DEVD-pNA absorbance 405 nm; D23A/D198A/D206A triple mutant, cannot self-cleave; scale: DMSO 0, 5 µM enzyme 100; activation, % at 8.5 µM; 330,000 compounds, 0.093% hits; AID 463210;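 active means percent activation above the screen-wide mean plus 3 SD, cut at about 25% in these data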
Target sequence (P55210 whole entry D23A/D198A/D206A): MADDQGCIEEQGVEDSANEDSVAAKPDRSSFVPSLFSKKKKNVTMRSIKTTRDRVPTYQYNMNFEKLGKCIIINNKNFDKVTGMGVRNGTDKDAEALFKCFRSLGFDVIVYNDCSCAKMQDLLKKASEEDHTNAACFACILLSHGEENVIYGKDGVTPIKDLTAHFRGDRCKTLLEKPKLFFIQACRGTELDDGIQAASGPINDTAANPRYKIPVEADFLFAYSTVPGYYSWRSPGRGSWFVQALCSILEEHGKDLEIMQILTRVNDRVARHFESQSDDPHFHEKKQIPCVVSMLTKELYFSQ
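Assay system: Uncleavable procaspase-7 mutant enzyme / Input: 2 µM procaspase-7 mutant as dispensed / Dosing: single nominal 8.5 µM compound dose, 0.8% DMSO final / Timing: 1 h enzyme–compound preincubation and 2 h substrate reaction, both 25 °C / Detection: p-Nitroaniline absorbance at 405 nm, read at 0 and 120 min / Replication: singlicate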
Arr AP2 block: blocks beta-arrestin peptide binding to AP2 adaptin | FITC-arrestin peptide / GST-AP2 beads, flow cytometry; AP2 beta2 appendage carries R879A mutation | inhibition, % at 10 µM | 340,000 compounds, 0.31% hits;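 active means inhibition above a set limit, near 3 SD of compounds lacking own fluorescence, cut at about 54% in these data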
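Test system: GST-tagged AP2 beta2-adaptin appendage (R879A) on 4 µm glutathione beads; also added: fluorescein-tagged arrestin peptide at 50 nM final; timing: 12 min plus 1 h, RT; signal: flow cytometry, FL1 (488/535 nm); read-out: percent drop in bead-associated FITC signal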
sPLA2-III inh: Inhibits HGIII-sPLA2 liposome hydrolysis, primary screen. QFRET BODIPY PC-A2 liposome hydrolysis, fluorescence. inhibition, % at 12.2 µM. 370,000 compounds, 0.56% hits. Q9NZ20;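 active means inhibition above mean plus 3 SD of compounds lying within the high and low control bounds, cut at about 19% in these data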
PLC-beta3 inh: PLC-beta3 (human) inhibition, primary screen. Purified PLC-beta3, fluorogenic substrate, fluorescence. inhibition, % at 12.2 µM. 370,000 compounds, 0.18% hits. AID 720704; in the data active means inhibition above about 11%
PLCg1 inh: blocks human PLC-gamma1 enzyme activity. 370,000 compounds, 0.84% hits. P19174. AID 720700. purified PLC-gamma1, fluorogenic substrate, fluorescence. inhibition, % at 12.2 µM
Arr-AP2 CP1: blocks beta-arrestin peptide binding to human AP2; shares compounds with Arr AP2 block; GST-AP2 beads, FITC arrestin peptide binding, flow cytometry; GST-fused beta2-adaptin appendage, R879A mutant; 1,300 compounds, 2% hits; inhibition, % at 10 µM; AID 504908;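 active means inhibition above a set limit, roughly 3 SD of non-fluorescent compound noise, cut at about 38% in these data; inactive means inhibition at or below that limit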;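 further: loss of bead fluorescence from 50 nM FITC arrestin peptide bound to appendage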
GST GSH counter: GST-GSH bead binding interference, counter-screen. GST-fluorescein binding to GSH beads, fluorescence. shares compounds with Arr AP2 block. 1,300 compounds, 2% hits. inhibition, % at 10 µM. AID 588338;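 active means inhibition above 50%, about 3 SD of the inhibition seen with non-fluorescent compounds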;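 further: fluorescein maleimide labelled GST captured on 4 micron glutathione beads; higher means more loss of bead fluorescence from quenching or blocked binding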
PLCgamma1 ctr: counter-screen for PLC-beta3 inhibitors: inhibitors of human PLC-gamma1; shares compounds with PLCg1 inh; inhibition, % at 12.3 µM; 3,300 compounds, 3.1% hits; purified PLC-gamma1, fluorogenic substrate, fluorescence; AID 743258
PLCbeta3 conf: human PLC-beta3 inhibition, confirmation; inhibition, % at 12.3 µM; shares compounds with PLCg1 inh; purified PLC-beta3, fluorogenic substrate fluorescence; 3,300 compounds, 1% hits; in the data active means inhibition above about 11%
A number is an active result. Unless noted, no stated cut-off is given here; in the data, active means inhibition above about 9.5%; inactive means the rest.

For COc1cc2c(c(OC)c1OC)-c1ccc(OC)c(=O)cc1C(N)CC2 (configuration not stated) the results were Arr AP2 block inactive, sPLA2-III inh inactive, PLC-beta3 inh inactive and PLCg1 inh inactive.
For CO[C@H]([C@H](C)/C=C/N(C)C=O)[C@@H](C)C(=O)CC[C@H](C)[C@H](O)[C@H](C)[C@H]1OC(=O)/C=C/C(C)=C/[C@H](O)[C@H](OC)C[C@@H]2C=CC[C@@H](C[C@H](OC)[C@@H](CO)[C@@H](OC)C[C@@H](OC)[C@@H]1C)O2 the results were sPLA2-III inh inactive, PLC-beta3 inh inactive and PLCg1 inh inactive.
For Cc1ccccc1CCC[C@H](CC1CCCCC1)CN(C)C(=O)Oc1ccccc1 the results were sPLA2-III inh inactive, PLC-beta3 inh inactive and PLCg1 inh inactive.
Screening COc1cc2c(c(OC)c1OC)-c1ccc(SC)c(=O)cc1C(N)CC2 (configuration not stated) returned Arr AP2 block inactive, sPLA2-III inh inactive, PLC-beta3 inh inactive and PLCg1 inh inactive.
`O=C1NC(=O)N(CCC2=CCCCC2)C(=O)/C1=C\c1cccs1` gave proCasp3 act inactive, procasp7 counter inactive, Arr AP2 block 55, sPLA2-III inh inactive, PLC-beta3 inh inactive, PLCg1 inh inactive, Arr-AP2 CP1 inactive and GST GSH counter inactive.
Screening Cc1ccc(OCCOc2cccc(C=C3C(=O)NC(=O)NC3=O)c2)cc1 returned proCasp3 act inactive, procasp7 counter inactive, Arr AP2 block inactive, sPLA2-III inh inactive, PLC-beta3 inh inactive, PLCg1 inh 11, PLCgamma1 ctr inactive and PLCbeta3 conf inactive.
For N#CC1c2ccccc2-n2nncc2CN1C(=O)c1cccnc1 (configuration not stated) the results were sPLA2-III inh inactive, PLC-beta3 inh inactive and PLCg1 inh inactive.
`Cc1ccc(CC(=O)N2CCN(C)CC2)cc1` gave proCasp3 act inactive, procasp7 counter inactive, Arr AP2 block 55, sPLA2-III inh inactive, PLC-beta3 inh inactive, PLCg1 inh inactive, Arr-AP2 CP1 inactive and GST GSH counter inactive.
Screening COc1ccccc1OCCCn1cc(C(C)=O)c2ccccc21 returned proCasp3 act inactive, procasp7 counter inactive, Arr AP2 block inactive, sPLA2-III inh inactive, PLC-beta3 inh inactive, PLCg1 inh 13, PLCgamma1 ctr inactive and PLCbeta3 conf inactive.
For Nc1ccc(N=Nc2ccccc2)cc1 the results were proCasp3 act inactive, procasp7 counter inactive, Arr AP2 block inactive, sPLA2-III inh inactive, PLC-beta3 inh inactive and PLCg1 inh inactive.
`Nc1ccc2cc(Br)ccc2c1` gave proCasp3 act inactive, procasp7 counter inactive, Arr AP2 block 61, sPLA2-III inh inactive, PLC-beta3 inh inactive, PLCg1 inh inactive, Arr-AP2 CP1 inactive and GST GSH counter inactive.
For Cc1cc(NC(=O)CCl)nn1C the results were proCasp3 act inactive, procasp7 counter inactive, Arr AP2 block inactive, sPLA2-III inh inactive, PLC-beta3 inh inactive, PLCg1 inh 13, PLCgamma1 ctr inactive and PLCbeta3 conf inactive.
`C[C@]12CCC(=O)C=C1CC[C@@H]1C2CC[C@]2(C)C(=O)CCC12` (some centres not stated) gave proCasp3 act inactive, procasp7 counter inactive, Arr AP2 block inactive, sPLA2-III inh inactive, PLC-beta3 inh inactive, PLCg1 inh 14, PLCgamma1 ctr inactive and PLCbeta3 conf inactive.
`COCCOC(=O)c1c(N)n(Cc2ccccc2)c2nc3ccccc3nc12` gave proCasp3 act inactive, procasp7 counter inactive, Arr AP2 block inactive, sPLA2-III inh inactive, PLC-beta3 inh inactive and PLCg1 inh inactive.
O=C(NCCN1CCC2(CC1)C(=O)NCN2c1ccccc1)c1ccc(OC(F)(F)F)cc1 was read as sPLA2-III inh inactive, PLC-beta3 inh inactive and PLCg1 inh inactive.
Screening CCn1nc(-c2cccs2)nc2c(=O)n(C)c(=O)nc1-2 returned Arr AP2 block inactive.
`N#CC1c2ccccc2-n2nncc2CN1C(=O)c1ccc([N+](=O)[O-])o1` (configuration not stated) gave sPLA2-III inh inactive, PLC-beta3 inh inactive and PLCg1 inh inactive.
O=C1CC(c2cccnc2)=NN1c1ccc(Cl)cc1Cl was read as proCasp3 act inactive, procasp7 counter inactive, Arr AP2 block 61, sPLA2-III inh inactive, PLC-beta3 inh inactive, PLCg1 inh inactive, Arr-AP2 CP1 inactive and GST GSH counter inactive.
Screening O=c1[nH]c(=S)n(Cc2ccc(F)cc2)c(O)c1C=NCc1cccnc1 returned proCasp3 act inactive, procasp7 counter inactive, Arr AP2 block inactive, sPLA2-III inh inactive, PLC-beta3 inh inactive, PLCg1 inh 11, PLCgamma1 ctr inactive and PLCbeta3 conf inactive.
`COC(=O)C12OCC34C(CC5C(C)=C(O)C(=O)CC5(C)C3C(O)C1O)OC(=O)C(OC(=O)/C=C(\C)C(C)C)C24` (configuration not stated) gave Arr AP2 block inactive, sPLA2-III inh inactive, PLC-beta3 inh inactive, PLCg1 inh 13, PLCgamma1 ctr inactive and PLCbeta3 conf inactive.
For O=C1CN=C(c2ccccc2)c2c(sc3c2CCCC3)N1 the results were proCasp3 act inactive, procasp7 counter inactive, Arr AP2 block inactive, sPLA2-III inh inactive, PLC-beta3 inh inactive, PLCg1 inh 11, PLCgamma1 ctr inactive and PLCbeta3 conf inactive.
COc1cc(C(c2c(C)[nH]n(-c3ccccc3)c2=O)c2c(C)[nH]n(-c3ccccc3)c2=O)cc(OC)c1OC was read as proCasp3 act inactive, procasp7 counter inactive, Arr AP2 block inactive, sPLA2-III inh inactive, PLC-beta3 inh inactive, PLCg1 inh 22, PLCgamma1 ctr inactive and PLCbeta3 conf inactive.
CCN1C(=O)CC(c2cccnc2)=Nc2ccccc21 was read as proCasp3 act inactive, procasp7 counter inactive, Arr AP2 block inactive, sPLA2-III inh inactive, PLC-beta3 inh inactive and PLCg1 inh inactive.

Screening data as filed in PubChem BioAssay.
